Results published in ChEMBL document CHEMBL1144777, “An endophytic fungus from Hypericum perforatum that produces hypericin” (J Nat Prod, 2008).
Calls of active or inactive are those of the source.

Experiments:
[1] = test system: Klebsiella pneumoniae subsp. pneumoniae; experiment: Antimicrobial activity against Klebsiella pneumoniae ssp. ozaenae DSM 681 by disk diffusion method; format: functional, organism-based
In short: (§1)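 Samples were fungal products from potato dextrose broth cultures, tested alongside authentic standards. Organic extracts of mycelia and broth were dried by rotary evaporation at 30 °C and redissolved in 1 mL HPLC-grade methanol.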

Pseudomonas aeruginosa = experiment: Antimicrobial activity against Pseudomonas aeruginosa DSM 1128 by disk diffusion method; format: functional, organism-based; in short: as §1
Escherichia coli = experiment: Antimicrobial activity against Escherichia coli DSM 682 by disk diffusion method; format: functional, organism-based; in short: as §1
[2] = test system: Salmonella enterica subsp. enterica; experiment: Antimicrobial activity against Salmonella enterica ssp. enterica DSM 9898 by disk diffusion method; format: functional, organism-based; in short: as §1
Staphylococcus aureus = experiment: Antimicrobial activity against Staphylococcus aureus ssp. Aureus DSM 799 by disk diffusion method; format: functional; in short: as §1
Aspergillus niger = experiment: Antimicrobial activity against Aspergillus niger DSM 1988 by disk diffusion method; format: functional, organism-based; in short: as §1
Candida albicans = experiment: Antimicrobial activity against Candida albicans DSM 1386 by disk diffusion method; format: functional, organism-based; in short: as §1

Measured: Activity

Cc1cc(O)c2c(=O)c3c(O)cc(O)c4c5c(O)cc(O)c6c(=O)c7c(O)cc(C)c8c1c2c(c34)c(c78)c65
active: all assays above

Cc1cc(O)c2c(c1)C(=O)c1cc(O)cc(O)c1C2=O
active: all assays above
